# Assay results reported in ChEMBL document CHEMBL1136726, “Synthesis and characterization of iodine-123 labeled 2beta-carbomethoxy-3beta-(4'-((Z)-2-iodoethenyl)phenyl)nortropane. A ligand for in vivo imaging of serotonin transporters by single-photon-emission tomography” (J Med Chem, 2003).
# Columns and labels:
# [1] = molecular target: Sodium-dependent dopamine transporter (Homo sapiens, UniProt Q01959); assay: In vitro competitive binding versus [N-methyl-3H]WIN-35428 in murine kidney cells transfected with cDNA for human dopamine transporter (DAT); assay type: cell-based
# [2] = test system: Rattus norvegicus; assay: Distribution of radioactivity in rat muscle tissue 120 min after intravenous administration of iodine labeled compound; assay type: ADME, organism-based; details: in vivo, 2 h
# Procedure, shortened: (§1)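 Tail-vein injection of [123I]ZIENT (10 μCi in 0.2 mL 10% EtOH/0.9% NaCl, then 0.4 mL saline flush) into ketamine-anaesthetised male Sprague–Dawley rats (225–300 g). Animals were killed by cardiac excision at set times. Organs were excised, rinsed, blotted, weighed and gamma-counted. % dose/g was calculated against diluted aliquots of injectate. Mean ± SE, n=4–5.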
# [3] = test system: Rattus norvegicus; assay: Distribution of radioactivity in rat brain region striatum 60 min after intravenous administration of iodine labeled compound in absence of blocker in study 1; assay type: ADME, organism-based; details: in vivo, 1 h
# Procedure, shortened: (§2)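 Male Sprague–Dawley rats (250–300 g), ketamine-anaesthetised, received [123I]ZIENT (10 μCi) in 0.2 mL 10% ethanol/0.9% NaCl via the tail vein. […] Rats were killed at 60 min with pentobarbital, brain regions dissected and gamma-counted. Values are % dose/g from decay-corrected, background-subtracted counts against the diluted injected dose.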
# [4] = test system: Rattus norvegicus; assay: Distribution of radioactivity in rat brain region pons 60 min after intravenous administration of iodine labeled compound in presence of RTI-113 blocker in study 1; assay type: ADME, organism-based; details: in vivo, 1 h
# Procedure, shortened: (§3)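 Male Sprague–Dawley rats (250–300 g), ketamine-anesthetized. Blocker (2 mg/kg) or none was given iv 15 min before tail-vein radioligand (10 µCi in 0.2 mL 10% EtOH/saline). Rats were killed at 60 min with im pentobarbital. Brain regions were dissected, weighed and gamma-counted. % dose/g was taken from decay-corrected, background-subtracted counts versus the injected dose.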
# [5] = test system: Rattus norvegicus; assay: Distribution of radioactivity in rat brain hypothalamus 30 min after intravenous administration of iodine labeled compound; assay type: ADME, organism-based; details: in vivo, 0.5 h
# Procedure, shortened: (§4)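 Male Sprague–Dawley rats (225–300 g) under ketamine received 10 µCi radioligand iv (tail vein) in 10% EtOH/saline. Hypothalamus, prefrontal cortex, striatum, pons and cerebellum were dissected, weighed and gamma-counted. % injected dose/g was taken from decay-corrected counts versus diluted dose. Mean ± SE and range, n=5 (5, 30 min) or 4 (60, 120 min).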
# [6] = test system: Rattus norvegicus; assay: Distribution of radioactivity in rat brain 30 min after intravenous administration of iodine labeled compound; assay type: ADME, organism-based; details: in vivo, 0.5 h
# [7] = test system: Rattus norvegicus; assay: Distribution of radioactivity in rat brain cerebellum 30 min after intravenous administration of iodine labeled compound; assay type: ADME, organism-based; details: in vivo, 0.5 h; procedure, shortened: as §4
# [8] = test system: Rattus norvegicus; assay: Distribution of radioactivity in rat brain region pons 60 min after intravenous administration of iodine labeled compound in presence of reboxetine blocker in study 2; assay type: ADME, organism-based; details: in vivo, 1 h; procedure, shortened: as §3
# [9] = test system: Rattus norvegicus; assay: Distribution of radioactivity in rat brain region prefrontal cortex 60 min after intravenous administration of iodine labeled compound in presence of RTI-113 blocker in study 1; assay type: ADME, organism-based; details: in vivo, 1 h; procedure, shortened: as §3
# [10] = test system: Rattus norvegicus; assay: Ratio of distribution of radioactivity in rat brain region hypothalamus and cerebellum 60 min after intravenous administration of iodine labeled compound in absence of blocker in study 2; assay type: ADME, organism-based; details: in vivo, 1 h
# [11] = test system: Rattus norvegicus; assay: Distribution of radioactivity in rat kidney 120 min after intravenous administration of iodine labeled compound; assay type: ADME, organism-based; details: in vivo, 2 h; procedure, shortened: as §1
# [12] = test system: Rattus norvegicus; assay: Distribution of radioactivity in rat brain region cerebellum 60 min after intravenous administration of iodine labeled compound in presence of RTI-113 blocker in study 2; assay type: ADME, organism-based; details: in vivo, 1 h; procedure, shortened: as §3
# [13] = test system: Rattus norvegicus; assay: Distribution of radioactivity in rat kidney 30 min after intravenous administration of iodine labeled compound; assay type: ADME, organism-based; details: in vivo, 0.5 h; procedure, shortened: as §1
# [14] = test system: Rattus norvegicus; assay: Ratio of distribution of radioactivity in rat brain region prefrontal cortex and cerebellum 60 min after intravenous administration of iodine labeled compound in presence of RTI-113 blocker in study 1; assay type: ADME, organism-based; details: in vivo, 1 h
# [15] = test system: Rattus norvegicus; assay: Ratio of distribution of radioactivity in rat brain region hypothalamus and cerebellum 60 min after intravenous administration of iodine labeled compound in presence of fluvoxamine blocker in study 1; assay type: ADME, organism-based; details: in vivo, 1 h
# [16] = test system: Rattus norvegicus; assay: Ratio of distribution of radioactivity in rat brain hypothalamus and cerebellum 5 min after intravenous administration of iodine labeled compound; assay type: ADME, organism-based; details: in vivo
# Procedure, shortened: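 Male Sprague–Dawley rats (225–300 g) under ketamine anaesthesia were given [123I]ZIENT (10 μCi) in 0.2 mL 10% EtOH/0.9% NaCl into the tail vein, with a saline flush. Hypothalamus, prefrontal cortex, striatum, pons and cerebellum were dissected and gamma-counted. % injected dose/g came from decay-corrected counts against the diluted injected dose, and region/cerebellum ratios were taken from these. Mean ± SE, n=4–5.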
# [17] = test system: Rattus norvegicus; assay: Distribution of radioactivity in rat brain region prefrontal cortex 60 min after intravenous administration of iodine labeled compound in absence of blocker in study 1; assay type: ADME, organism-based; details: in vivo, 1 h; procedure, shortened: as §3
# [18] = test system: Rattus norvegicus; assay: Ratio of distribution of radioactivity in rat brain striatum and cerebellum 60 min after intravenous administration of iodine labeled compound; assay type: ADME, organism-based; details: in vivo, 1 h
# Procedure, shortened: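 Male Sprague–Dawley rats (225–300 g), ketamine anesthesia, injected via tail vein with [123I]ZIENT (10 μCi in 0.2 mL 10% EtOH/0.9% NaCl, 0.4 mL saline flush). Killed at 5, 30, 60 or 120 min. Striatum and cerebellum dissected, weighed, γ-counted. Decay-corrected %injected dose/g taken against diluted injectate. Ratio is striatum over cerebellum. Four or five rats per time point, mean ± standard error.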
# [19] = test system: Rattus norvegicus; assay: Distribution of radioactivity in rat heart 5 min after intravenous administration of iodine labeled compound; assay type: ADME, organism-based; details: in vivo; procedure, shortened: as §1
# [20] = test system: Rattus norvegicus; assay: Distribution of radioactivity in rat liver 120 min after intravenous administration of iodine labeled compound; assay type: ADME, organism-based; details: in vivo, 2 h; procedure, shortened: as §1
# [21] = test system: Rattus norvegicus; assay: Distribution of radioactivity in rat muscle tissue 30 min after intravenous administration of iodine labeled compound; assay type: ADME, organism-based; details: in vivo, 0.5 h; procedure, shortened: as §1
# [22] = test system: Rattus norvegicus; assay: Ratio of distribution of radioactivity in rat brain region hypothalamus and cerebellum 60 min after intravenous administration of iodine labeled compound in absence of blocker in study 1; assay type: ADME, organism-based; details: in vivo, 1 h
# [23] = test system: Rattus norvegicus; assay: Distribution of radioactivity in rat muscle tissue 60 min after intravenous administration of iodine labeled compound; assay type: ADME, organism-based; details: in vivo, 1 h; procedure, shortened: as §1
# [24] = test system: Rattus norvegicus; assay: Distribution of radioactivity in rat brain region striatum 60 min after intravenous administration of iodine labeled compound in presence of reboxetine blocker in study 2; assay type: ADME, organism-based; details: in vivo, 1 h; procedure, shortened: as §2
# [25] = test system: Rattus norvegicus; assay: Distribution of radioactivity in rat brain region frontal cortex 60 min after intravenous administration of iodine labeled compound in presence of reboxetine blocker in study 2; assay type: ADME, organism-based; details: in vivo, 1 h; procedure, shortened: as §3
# [26] = test system: Rattus norvegicus; assay: Distribution of radioactivity in rat brain region frontal cortex 60 min after intravenous administration of iodine labeled compound in presence of RTI-113 blocker in study 1; assay type: ADME, organism-based; details: in vivo, 1 h; procedure, shortened: as §3
# [27] = test system: Rattus norvegicus; assay: Ratio of distribution of radioactivity in rat brain region pons and cerebellum 60 min after intravenous administration of iodine labeled compound in absence of blocker in study 1; assay type: ADME, organism-based; details: in vivo, 1 h
# [28] = test system: Rattus norvegicus; assay: Distribution of radioactivity in rat testis 60 min after intravenous administration of iodine labeled compound; assay type: ADME, organism-based; details: in vivo, 1 h; procedure, shortened: as §1
# [29] = test system: Rattus norvegicus; assay: Distribution of radioactivity in rat brain region pons 60 min after intravenous administration of iodine labeled compound in presence of fluvoxamine blocker in study 1; assay type: ADME, organism-based; details: in vivo, 1 h; procedure, shortened: as §3
# [30] = test system: Rattus norvegicus; assay: Distribution of radioactivity in rat brain cerebellum 60 min after intravenous administration of iodine labeled compound; assay type: ADME, organism-based; details: in vivo, 1 h; procedure, shortened: as §4
# [31] = test system: Rattus norvegicus; assay: Distribution of radioactivity in rat brain region hypothalamus 60 min after intravenous administration of iodine labeled compound in presence of reboxetine blocker in study 2; assay type: ADME, organism-based; details: in vivo, 1 h; procedure, shortened: as §3
# [32] = test system: Rattus norvegicus; assay: Distribution of radioactivity in rat brain region frontal cortex 60 min after intravenous administration of iodine labeled compound in absence of blocker in study 1; assay type: ADME, organism-based; details: in vivo, 1 h; procedure, shortened: as §3
# Chain of Sodium-dependent dopamine transporter (Q01959 whole entry): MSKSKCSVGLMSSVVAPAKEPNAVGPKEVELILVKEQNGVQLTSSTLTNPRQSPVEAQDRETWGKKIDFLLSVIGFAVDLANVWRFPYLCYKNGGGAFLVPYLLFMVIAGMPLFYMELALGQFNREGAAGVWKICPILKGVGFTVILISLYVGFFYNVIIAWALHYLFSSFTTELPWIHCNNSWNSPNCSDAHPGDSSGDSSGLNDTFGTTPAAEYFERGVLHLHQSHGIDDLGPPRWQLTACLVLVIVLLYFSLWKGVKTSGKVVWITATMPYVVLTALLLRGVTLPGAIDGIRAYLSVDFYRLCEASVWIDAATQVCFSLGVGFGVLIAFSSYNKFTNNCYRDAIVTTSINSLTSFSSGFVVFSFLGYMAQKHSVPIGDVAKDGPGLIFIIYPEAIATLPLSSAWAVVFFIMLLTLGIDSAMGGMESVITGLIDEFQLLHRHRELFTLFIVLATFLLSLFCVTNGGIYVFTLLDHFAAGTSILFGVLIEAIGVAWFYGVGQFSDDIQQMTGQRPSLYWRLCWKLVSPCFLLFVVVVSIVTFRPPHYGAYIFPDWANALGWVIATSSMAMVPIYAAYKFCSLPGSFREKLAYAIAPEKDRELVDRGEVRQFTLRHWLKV
smiles,measurement,setting,value
COC(=O)[C@@H]1C2CCC(C[C@@H]1c1ccc(/C=C\I)cc1)N2 (some centres not stated),Ki,[1],3.47 nM
same,Distribution (dose/g),[2],0.17%
same,Distribution (dose/g),[3],0.76%
same,Distribution (dose/g),[4],0.56%
same,Distribution (dose/g),[5],0.76%
same,Distribution (dose/g),[6],0.74%
same,Distribution (dose/g),[7],0.32%
same,Distribution (dose/g),[8],0.53%
same,Distribution (dose/g),[9],0.78%
same,Distribution (dose/g),[10],3.95%
same,Distribution (dose/g),[11],0.31%
same,Distribution (dose/g),[12],0.25%
same,Distribution (dose/g),[13],0.49%
same,Distribution (dose/g),[14],3.12%
same,Distribution (dose/g),[15],1.82%
same,Distribution (dose/g),[16],1.09%
same,Distribution (dose/g),[17],0.93%
same,Distribution (dose/g),[18],2.72%
same,Distribution (dose/g),[19],0.81%
same,Distribution (dose/g),[20],0.23%
same,Distribution (dose/g),[21],0.23%
same,Distribution (dose/g),[22],3.83%
same,Distribution (dose/g),[23],0.2%
same,Distribution (dose/g),[24],0.66%
same,Distribution (dose/g),[25],0.63%
same,Distribution (dose/g),[26],0.66%
same,Distribution (dose/g),[27],2.58%
same,Distribution (dose/g),[28],0.32%
same,Distribution (dose/g),[29],0.25%
same,Distribution (dose/g),[30],0.25%
same,Distribution (dose/g),[31],0.65%
same,Distribution (dose/g),[32],0.75%
